Laboratory results: ChEMBL document CHEMBL1154630, “Discovery of colon tumor cell growth inhibitory agents through a combinatorial approach” (Eur J Med Chem, 2010)

Assays:
[1] = biological target: T1, cGMP-inhibited 3',5'-cyclic phosphodiesterase 3A (Homo sapiens, UniProt Q14432); test: Inhibition of human recombinant PDE3A at 50 uM by fluorescence polarization assay using cGMP as substrate
HT-29 [2] = test: Cytotoxicity against human HT-29 cells at 50 uM after 72 hrs by celltiter glo assay; type: functional; conditions: HT-29, 72 h, read-out: GI
In short: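 HT-29 cells in RPMI 1640 plus 5% FBS, cultures >95% viable by Trypan blue. Seeded at 5000 cells/well and incubated 18–24 h, then exposed to a single 50 μM screening dose in triplicate. Live cells measured by CellTiter-Glo luminescent ATP assay at 72 h; percent growth inhibition reported.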

[3] = biological target: T1, cGMP-inhibited 3',5'-cyclic phosphodiesterase 3A; test: Inhibition of human recombinant PDE3A at 50 uM by fluorescence polarization assay using cAMP as substrate
HT-29 [4] = test: Cytotoxicity against human HT-29 cells after 72 hrs by celltiter glo assay; type: functional, cell-based; conditions: HT-29, 72 h
In short: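 HT-29 cells grown in RPMI 1640 with 5% FBS, used only at >95% viability (Trypan blue). 5000 cells/well, left 18–24 h before treatment. Viability read by CellTiter-Glo luminescence (ATP content) 72 h after treatment. IC50 from 8 concentrations, at least four replicates each, fitted to a four-parameter logistic equation.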

[5] = biological target: Baculoviral IAP repeat-containing protein 5 (Homo sapiens, UniProt O15392); test: Inhibition of survivin
Baculoviral IAP repeat-containing protein 5, sequence (O15392 whole entry): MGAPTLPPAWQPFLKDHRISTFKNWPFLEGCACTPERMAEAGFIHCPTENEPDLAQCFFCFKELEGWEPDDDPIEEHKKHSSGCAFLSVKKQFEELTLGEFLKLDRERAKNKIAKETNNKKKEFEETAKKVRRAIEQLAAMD

[6] = biological target: T1, cGMP-inhibited 3',5'-cyclic phosphodiesterase 3A; test: Inhibition of human recombinant PDE3A by fluorescence polarization assay using cGMP as substrate
[7] = biological target: T1, cGMP-inhibited 3',5'-cyclic phosphodiesterase 3A; test: Inhibition of human recombinant PDE3A by fluorescence polarization assay using cAMP as substrate

T1 sequence (Q14432 whole entry): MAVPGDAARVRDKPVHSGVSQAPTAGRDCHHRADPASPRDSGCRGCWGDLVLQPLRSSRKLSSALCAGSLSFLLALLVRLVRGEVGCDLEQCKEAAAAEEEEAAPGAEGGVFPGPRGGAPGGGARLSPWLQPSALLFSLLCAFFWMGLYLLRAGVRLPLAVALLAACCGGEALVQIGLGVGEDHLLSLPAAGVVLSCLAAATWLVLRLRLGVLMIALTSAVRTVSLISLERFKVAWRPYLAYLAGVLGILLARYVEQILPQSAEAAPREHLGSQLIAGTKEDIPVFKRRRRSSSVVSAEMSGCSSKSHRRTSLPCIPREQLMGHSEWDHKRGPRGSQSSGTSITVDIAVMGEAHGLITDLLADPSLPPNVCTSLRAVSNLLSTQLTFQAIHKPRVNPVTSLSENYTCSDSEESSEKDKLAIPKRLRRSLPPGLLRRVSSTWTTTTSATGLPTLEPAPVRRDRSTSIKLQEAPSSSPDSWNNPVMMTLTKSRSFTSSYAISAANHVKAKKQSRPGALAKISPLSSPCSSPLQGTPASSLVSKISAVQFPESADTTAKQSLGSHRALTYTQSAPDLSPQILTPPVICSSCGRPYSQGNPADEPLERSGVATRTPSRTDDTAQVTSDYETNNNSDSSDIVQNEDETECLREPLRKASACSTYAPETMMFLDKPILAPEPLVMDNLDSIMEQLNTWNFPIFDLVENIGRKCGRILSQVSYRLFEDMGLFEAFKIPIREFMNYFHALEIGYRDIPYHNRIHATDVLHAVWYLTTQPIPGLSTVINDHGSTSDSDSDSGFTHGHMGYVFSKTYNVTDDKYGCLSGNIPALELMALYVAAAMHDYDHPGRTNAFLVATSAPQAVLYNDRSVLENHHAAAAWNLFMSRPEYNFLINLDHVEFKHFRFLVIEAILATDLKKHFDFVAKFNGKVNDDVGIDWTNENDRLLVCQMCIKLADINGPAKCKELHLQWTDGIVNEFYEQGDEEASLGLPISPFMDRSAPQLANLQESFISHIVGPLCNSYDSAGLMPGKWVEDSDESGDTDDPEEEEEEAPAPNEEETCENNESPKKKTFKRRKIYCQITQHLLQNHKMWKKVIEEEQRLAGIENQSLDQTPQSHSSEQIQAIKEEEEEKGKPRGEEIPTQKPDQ

Row | Compound | inhibition [1] [%] | inhibition [3] [%] | IC50 [6] [µM] | IC50 [7] [µM] | inhibition of growth at 50 µM (HT-29 [2]) [%] | IC50 (HT-29 [4]) [µM] | Kd [5] [µM]
1 | COc1ccc(-c2cc(-c3ccsc3)[nH]c(=N)c2C#N)cc1 | 30 | 10 |  |  | 75 | 2.7 | 
2 | COc1ccc(OC)c(-c2cc(-c3ccc(Br)cc3)[nH]c(=N)c2C#N)c1 | 20 | 20 |  |  | 95 | 4 | 
3 | COc1ccc(-c2cc(-c3ccc(Br)cc3)[nH]c(=N)c2C#N)c(OC)c1 | 70 | 25 |  |  | 2 |  | 
4 | N#Cc1c(-c2ccccc2O)cc(-c2ccc(Br)cc2)[nH]c1=N | 27 | 22 |  |  | 23 |  | 
5 | COc1ccc(-c2cc(-c3ccc(Br)cc3)[nH]c(=O)c2C#N)c(OC)c1 | -8 | 2 |  |  | 0 |  | 
6 | COc1ccc(OC)c(-c2cc(-c3ccc(Br)cc3)[nH]c(=O)c2C#N)c1 | 17 | 8 |  |  | 33 |  | 
7 | N#Cc1c(-c2ccccc2O)cc(-c2ccccc2Br)[nH]c1=N | 40 | 20 |  |  | 28 |  | 
8 | N#Cc1c(-c2ccccc2)cc(-c2cc(Br)ccc2O)[nH]c1=O |  |  |  |  |  |  | 5.7
9 | N#Cc1c(-c2ccccc2O)cc(-c2ccsc2)[nH]c1=N | 26 | 21 |  |  | 44 |  | 
10 | CCOc1ccccc1-c1cc(-c2ccsc2)[nH]c(=N)c1C#N | -10 | 37 |  |  | 92 | 6 | 
11 | COc1ccccc1-c1cc(-c2ccsc2)[nH]c(=N)c1C#N |  | 47 |  |  | 78 | 35 | 
12 | CCOc1ccc(-c2cc(-c3ccsc3)[nH]c(=N)c2C#N)cc1 | 80 | 55 | 13.5 | 13.3 | -10 |  | 
13 | CCOc1ccc(-c2cc(-c3ccsc3)[nH]c(=O)c2C#N)cc1 | 0 | 7 |  |  | -1 |  | 

Now from value to compound, other results behind:

Row | inhibition [1] [%] | inhibition [3] [%] | IC50 [6] [µM] | IC50 [7] [µM] | Compound | inhibition of growth at 50 µM (HT-29 [2]) [%] | IC50 (HT-29 [4]) [µM] | Kd [5] [µM]
14 | 28 | 10 |  |  | N#Cc1c(-c2ccccc2O)cc(-c2ccc(Br)cc2)[nH]c1=O | 94 | 21 | 
15 | 37 | 21 |  |  | N#Cc1c(-c2ccccc2O)cc(-c2ccsc2)[nH]c1=O | 79 | 46 | 
16 | 0 | 4 |  |  | N#Cc1c(-c2ccsc2)cc(-c2ccccc2)[nH]c1=N | 25 |  | 
17 | 45 | 20 |  |  | N#Cc1c(-c2ccccc2O)cc(-c2cccc(Br)c2)[nH]c1=O | -5 |  | 
18 | 21 | 8 |  |  | N#Cc1c(-c2cccc(Cl)c2)cc(-c2ccc(Br)cc2)[nH]c1=O | 7 |  | 
19 | 36 | 18 |  |  | N#Cc1c(-c2ccccc2O)cc(-c2cccc(Br)c2)[nH]c1=N | 30 |  | 
20 | 47 | 36 |  |  | N#Cc1c(-c2ccccc2Cl)cc(-c2ccc(Br)cc2)[nH]c1=N | -16 |  | 
21 | 20 | 15 |  |  | N#Cc1c(-c2cccc(Cl)c2)cc(-c2ccccc2)[nH]c1=N |  |  | 
22 | 0 | 8 |  |  | COc1ccc(-c2cc(-c3ccsc3)[nH]c(=O)c2C#N)cc1 | -20 |  | 
23 | 50 | 34 |  |  | N#Cc1c(-c2ccccc2O)cc(-c2ccccc2Br)[nH]c1=O | 22 |  | 
24 | 14 | 5 |  |  | N#Cc1c(-c2ccc(Cl)cc2)cc(-c2ccsc2)[nH]c1=O |  |  | 
25 | 36 | 18 |  |  | N#Cc1c(-c2ccccc2Cl)cc(-c2ccc(Br)cc2)[nH]c1=O | 5 |  | 
26 | 20 | 5 |  |  | CCOc1ccccc1-c1cc(-c2ccsc2)[nH]c(=O)c1C#N | 80 | 1.25 | 
27 | 24 | 10 |  |  | N#Cc1c(-c2cccc(Cl)c2)cc(-c2ccccc2)[nH]c1=O | 80 | 2.1 | 
28 | 13 | 10 |  |  | N#Cc1c(-c2cccc(Cl)c2)cc(-c2ccc(Br)cc2)[nH]c1=N | 7 |  | 
29 | 8 | 10 |  |  | COc1ccccc1-c1cc(-c2ccsc2)[nH]c(=O)c1C#N | 20 |  | 
30 | 9 | 7 |  |  | N#Cc1c(-c2ccsc2)cc(-c2ccccc2)[nH]c1=O | -10 |  | 
31 | 45 | 28 |  |  | N#Cc1c(-c2ccc(Cl)cc2)cc(-c2ccsc2)[nH]c1=N | 65 |  | 
